ChEMBL document CHEMBL4665669, “Novel tertiary sulfonamide derivatives containing benzimidazole moiety as potent anti-gastric cancer agents: Design, synthesis and SAR studies” (Eur J Med Chem, 2019)
pIC50: −log10 of the molar value.

Assays:
[1] = tested on: PC-3; assay: Anticancer activity against human PC-3 cells assessed as inhibition of cell proliferation after 48 hrs by MTT assay; assay type: functional, cell-based; conditions: PC-3, 48 h
In short: (§1)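 MTT assay with 48 h compound exposure. MTT solution was then added and incubated 4 h at 37 °C, the supernatant discarded and formazan dissolved in DMSO, with absorbance read at 490 nm. IC50 values were calculated from three independent experiments, reported as mean SD.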

[2] = tested on: MGC-803; assay: Anticancer activity against human MGC-803 cells assessed as inhibition of cell proliferation after 48 hrs by MTT assay; assay type: functional, cell-based; conditions: MGC-803, 48 h; in short: as §1
[3] = tested on: MCF7; assay: Anticancer activity against human MCF7 cells assessed as inhibition of cell proliferation after 48 hrs by MTT assay; assay type: functional, cell-based; conditions: MCF7, 48 h; in short: as §1
[4] = tested on: HGC-27; assay: Anticancer activity against human HGC-27 cells assessed as inhibition of cell proliferation after 48 hrs by MTT assay; assay type: functional, cell-based; conditions: HGC-27, 48 h; in short: as §1
[5] = tested on: GES1; assay: Cytotoxicity against human GES1 cells assessed as inhibition of cell proliferation after 48 hrs by MTT assay; assay type: cell-based; conditions: GES1, 48 h
In short: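 Normal gastric epithelial GES-1 cells were exposed to compound for 48 h. MTT was then added for 4 h at 37 °C. Formazan was dissolved in DMSO after the supernatant was removed, and absorbance was read at 490 nm. IC50 was computed from three independent experiments, given as mean SD.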

[6] = tested on: SGC-7901; assay: Anticancer activity against human SGC-7901 cells assessed as inhibition of cell proliferation after 48 hrs by MTT assay; assay type: functional, cell-based; conditions: SGC-7901, 48 h; in short: as §1
[7] = Inhibition of HIF in human LN229 cells transfected with HRE-luc/LacZ by dual luciferase reporter gene assay; assay type: cell-based; conditions: LN-229
[8] = molecular target: Carbonic anhydrase 9 (Homo sapiens, UniProt Q16790); assay: Inhibition of recombinant human CA9 preincubated for 15 mins by phenol red dye based stopped flow CO2 hydration assay

Q: With `COc1ccc(CN(c2cc(OC)c(OC)c(OC)c2)S(=O)(=O)c2ccc(C)cc2)cc1` as the compound, how does the pIC50 [1] read?
A: 5.09

Q: And the pIC50 [2]?
A: 5.36

Q: And the pIC50 [3]?
A: 4.99

Q: With `COc1ccc(CN(c2cc(OC)c(OC)c(OC)c2)S(=O)(=O)c2c(C)cc(C)cc2C)cc1` as the compound, how does the pIC50 [1] read?
A: 4.83

Q: And the pIC50 [2]?
A: 5.19

Q: What about the pIC50 [3] of the same compound?
A: 4.73

Q: Which results are given for `O=c1[nH]cc(F)c(=O)[nH]1` [FLUOROURACIL]?
A: pIC50 [4]: 5.37; pIC50 [1]: 4.73; pIC50 [5]: 4.99; pIC50 [3]: 4.77; pIC50 [6]: 5.26

Q: Which results are given for `COc1cc(N(Cc2nc3ccccc3[nH]2)S(=O)(=O)c2ccc(Br)cc2)cc(OC)c1OC`?
A: pIC50 [1]: 5.16; pIC50 [2]: 5.66; pIC50 [3]: 5.11

Q: With `COc1ccc(N(Cc2nc3ccccc3[nH]2)S(=O)(=O)c2ccc(C)cc2)cc1` as the compound, how does the pIC50 [1] read?
A: < 4.30

Q: And the pIC50 [2]?
A: < 4.30

Q: And the pIC50 [3]?
A: < 4.30

Q: Which results are given for `COc1cc(N(Cc2nc3ccccc3[nH]2)S(=O)(=O)c2ccc(C(C)(C)C)cc2)cc(OC)c1OC`?
A: pIC50 [1]: 4.53; pIC50 [2]: 4.62; pIC50 [3]: 4.47

Q: With `Cc1ccc(S(=O)(=O)N(Cc2nc3ccccc3[nH]2)c2ccc(Cl)cc2)cc1` as the compound, how does the pIC50 [1] read?
A: 4.37

Q: What about the pIC50 [2] of the same compound?
A: 4.61

Q: What about the pIC50 [3] of the same compound?
A: 4.42

Q: With `COc1cc(N(Cc2nc3ccccc3[nH]2)C(=O)c2ccc(Br)cc2)cc(OC)c1OC` as the compound, how does the pIC50 [1] read?
A: 4.70

Q: What about the pIC50 [2] of the same compound?
A: 4.84

Q: What about the pIC50 [3] of the same compound?
A: < 4.30

Q: With `COc1ccc(S(=O)(=O)N(Cc2nc3ccccc3[nH]2)c2cc(OC)c(OC)c(OC)c2)cc1OC` as the compound, how does the pIC50 [1] read?
A: 4.52

Q: What about the pIC50 [2] of the same compound?
A: 4.65

Q: And the pIC50 [3]?
A: 4.32

Q: Which results are given for `COc1ccc(N(Cc2nc3ccccc3[nH]2)S(=O)(=O)c2ccc(C)cc2)cc1OC`?
A: pIC50 [1]: < 4.30; pIC50 [2]: < 4.30; pIC50 [3]: < 4.30

Q: With `COc1cc(N(Cc2nc3ccccc3[nH]2)S(=O)(=O)c2ccc(F)cc2)cc(OC)c1OC` as the compound, how does the pIC50 [1] read?
A: 5.10

Q: And the pIC50 [2]?
A: 5.25

Q: What about the pIC50 [3] of the same compound?
A: 5.03

Q: With `COc1ccc(S(=O)(=O)N(Cc2ccc3c(c2)OC(C)(C)C=C3)c2ccccc2)cc1OC` as the compound, how does the pIC50 [7] read?
A: 6.23

Q: With `COc1cc(N(Cc2nc3ccccc3[nH]2)C(=O)c2ccc(C(C)(C)C)cc2)cc(OC)c1OC` as the compound, how does the pIC50 [1] read?
A: 4.34

Q: What about the pIC50 [2] of the same compound?
A: < 4.30

Q: And the pIC50 [3]?
A: 4.31

Q: With `COc1cc(N(Cc2cccc(C)c2)S(=O)(=O)c2ccc(C)cc2)cc(OC)c1OC` as the compound, how does the pIC50 [1] read?
A: 5.07

Q: What about the pIC50 [2] of the same compound?
A: 5.36

Q: And the pIC50 [3]?
A: 4.85

Q: With `Cc1ccc(S(=O)(=O)N(Cc2nc3ccccc3[nH]2)c2ccccc2)cc1` as the compound, how does the pIC50 [1] read?
A: < 4.30

Q: And the pIC50 [2]?
A: 4.35

Q: And the pIC50 [3]?
A: 4.30

Q: Which results are given for `COc1cc(N(Cc2ccc(Cl)cc2)S(=O)(=O)c2ccc(C)cc2)cc(OC)c1OC`?
A: pIC50 [1]: 4.84; pIC50 [2]: 5.76; pIC50 [3]: 4.73

Q: With `COc1ccc(CN(c2cc(OC)c(OC)c(OC)c2)S(=O)(=O)c2ccc(OC)c(OC)c2)cc1` as the compound, how does the pIC50 [1] read?
A: 4.70

Q: What about the pIC50 [2] of the same compound?
A: 5.08

Q: What about the pIC50 [3] of the same compound?
A: 4.64

Q: With `COc1ccc(CN(c2cc(OC)c(OC)c(OC)c2)S(=O)(=O)c2ccccc2)cc1` as the compound, how does the pIC50 [1] read?
A: < 4.30

Q: And the pIC50 [2]?
A: < 4.30

Q: What about the pIC50 [3] of the same compound?
A: < 4.30

Q: What does the source list for `COc1cc(N(Cc2nc3ccccc3[nH]2)C(=O)c2ccc(F)cc2)cc(OC)c1OC`?
A: pIC50 [1]: 4.66; pIC50 [2]: 4.63; pIC50 [3]: 4.34

Q: With `COc1cc(N(Cc2nc3ccccc3[nH]2)C(=O)c2ccccc2)cc(OC)c1OC` as the compound, how does the pIC50 [1] read?
A: < 4.30

Q: What about the pIC50 [2] of the same compound?
A: < 4.30

Q: And the pIC50 [3]?
A: < 4.30

Q: With `Cc1ccc(N(CC(C)F)S(=O)(=O)c2ccc([N+](=O)[O-])cc2)cc1` (configuration not stated) as the compound, how does the pIC50 [8] read?
A: 8.38

Q: With `COc1cc(N(Cc2nc3ccccc3[nH]2)S(=O)(=O)c2ccccc2Cl)cc(OC)c1OC` as the compound, how does the pIC50 [1] read?
A: 4.46

Q: What about the pIC50 [2] of the same compound?
A: 4.72

Q: And the pIC50 [3]?
A: 4.42

Q: Which results are given for `COc1cc(N(Cc2csc3ccc(Cl)cc23)S(=O)(=O)c2ccc(C)cc2)cc(OC)c1OC`?
A: pIC50 [1]: 4.82; pIC50 [2]: 5.46; pIC50 [3]: 5.05

Q: What does the source list for `COc1cc(N(Cc2nc3ccccc3[nH]2)C(=O)c2cccc(Cl)c2)cc(OC)c1OC`?
A: pIC50 [1]: < 4.30; pIC50 [2]: < 4.30; pIC50 [3]: 4.46

Q: With `COc1cc(N(Cc2ccc(F)cc2)S(=O)(=O)c2ccc(C)cc2)cc(OC)c1OC` as the compound, how does the pIC50 [1] read?
A: 4.68

Q: What about the pIC50 [2] of the same compound?
A: 5.43

Q: What about the pIC50 [3] of the same compound?
A: 4.72

Q: With `COc1ccc(CN(c2cc(OC)c(OC)c(OC)c2)S(=O)(=O)c2ccc(C(C)(C)C)cc2)cc1` as the compound, how does the pIC50 [1] read?
A: 4.54

Q: And the pIC50 [2]?
A: 4.99

Q: What about the pIC50 [3] of the same compound?
A: 4.49

Q: With `Cc1ccc(N(Cc2nc3ccccc3[nH]2)S(=O)(=O)c2ccc(C)cc2)cc1` as the compound, how does the pIC50 [1] read?
A: 4.31

Q: What about the pIC50 [2] of the same compound?
A: 4.38

Q: What about the pIC50 [3] of the same compound?
A: < 4.30

Q: With `COc1cc(N(Cc2ccc(Br)cc2)S(=O)(=O)c2ccc(C)cc2)cc(OC)c1OC` as the compound, how does the pIC50 [1] read?
A: 5.33

Q: And the pIC50 [2]?
A: 5.79

Q: What about the pIC50 [3] of the same compound?
A: 4.96

Q: With `COc1cc(N(Cc2nc3ccccc3[nH]2)C(=O)c2ccc(C)cc2)cc(OC)c1OC` as the compound, how does the pIC50 [1] read?
A: 4.38

Q: What about the pIC50 [2] of the same compound?
A: 4.52

Q: What about the pIC50 [3] of the same compound?
A: 4.31

Q: With `Cc1ccc(S(=O)(=O)N(Cc2nc3ccccc3[nH]2)c2ccc(F)cc2)cc1` as the compound, how does the pIC50 [1] read?
A: 4.35

Q: What about the pIC50 [2] of the same compound?
A: 4.46

Q: And the pIC50 [3]?
A: < 4.30

Q: Which results are given for `COc1cc(N(Cc2nc3ccccc3[nH]2)S(=O)(=O)c2ccccc2)cc(OC)c1OC`?
A: pIC50 [1]: 4.59; pIC50 [2]: 4.91; pIC50 [3]: 4.56

Q: With `COc1cc(N(Cc2ccccc2)S(=O)(=O)c2ccc(C)cc2)cc(OC)c1OC` as the compound, how does the pIC50 [1] read?
A: 5.11

Q: What about the pIC50 [2] of the same compound?
A: 5.45

Q: What about the pIC50 [3] of the same compound?
A: 4.99

Q: Which results are given for `COc1ccc(C(=O)N(Cc2nc3ccccc3[nH]2)c2cc(OC)c(OC)c(OC)c2)cc1OC`?
A: pIC50 [1]: 4.46; pIC50 [2]: 4.65; pIC50 [3]: < 4.30
